SENP7 inh = blocks the human protease SENP7. Q9BQF6. recombinant SENP7, Z-RLRGG-aminoluciferin luminescence, 40 min. inhibition, % at 5 µM. 330,000 tested, 1.5% active. AID 434973;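 active means inhibition above about 50% at the single test dose, limit read from the data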;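 further: plate controls were DMSO with enzyme for no effect and no enzyme buffer wells for full effect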
Target sequence (Q9BQF6 706-1050 limits assumed): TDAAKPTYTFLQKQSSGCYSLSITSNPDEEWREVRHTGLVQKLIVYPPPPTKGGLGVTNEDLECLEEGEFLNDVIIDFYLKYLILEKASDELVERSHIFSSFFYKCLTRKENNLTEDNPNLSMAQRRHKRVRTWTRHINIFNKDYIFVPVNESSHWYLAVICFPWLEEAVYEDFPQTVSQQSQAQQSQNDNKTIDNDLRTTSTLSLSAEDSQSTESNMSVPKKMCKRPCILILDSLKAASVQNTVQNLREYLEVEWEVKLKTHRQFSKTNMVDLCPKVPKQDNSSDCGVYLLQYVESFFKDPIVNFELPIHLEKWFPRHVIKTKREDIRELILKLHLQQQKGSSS
SENP6 inh = blocks the human protease SENP6. Recombinant SENP6 catalytic domain, aminoluciferin luminescence. 330,000 tested, 1.8% active. Q9GZR1. inhibition, % at 10 µM. AID 2599;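 active means inhibition above about 50% at the single tested dose, limit read from the data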;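 further: plate controls were DMSO wells with enzyme for no effect and DMSO wells lacking enzyme for full effect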
SENP1 FRET inh = inhibitors of human SENP1 SUMO protease catalytic domain; inhibition, % at 10 µM; Q9P0U3; recombinant SENP1 catalytic domain, CyPet-SUMO1-YPet FRET cleavage; 360,000 tested, 0.21% active;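 active means inhibition at least 30% at 10 µM, raw YFP signal under a set limit, fluorescence ratio 0.5 to 1.5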;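 further: 0% = enzyme with DMSO and 100% = no enzyme wells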
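Test system: recombinant human SENP1 catalytic domain, His6-tagged / Medium: pH 8 Tris buffer with EDTA, NaCl, BME, BSA, NP40, catalase / Also added: SUMO1 FRET substrate flanked by Cypet and Ypet, 25 nM / Times: 50 min reaction at room temperature / Signal: FRET, CFP and YFP emission / Control set: no-enzyme low control and enzyme-plus-DMSO high control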
HSP90 refold inh = HSP90 refolding inhibition in rabbit reticulocyte lysate; luciferase refolding luminescence, 3 h; inhibition, % at 5.6 µM; 290,000 tested, 0.91% active;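 active means inhibition above the screen-wide mean plus 3 SD, computed separately per campaign, cut at about 16% in these data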;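 further: 0% = DMSO wells and 100% = 60 µM geldanamycin wells; inhibitors lower the luminescence because luciferase stays unfolded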
SENP8 block-1 = SENP8 (human) protease inhibition | Q96LD8 | recombinant SENP8, Nedd8 substrate fluorescence | inhibition, % at 20 µM | 360,000 tested, 0.64% active; in the data active means inhibition mostly above about 40%, no sharp cut-off; inactive means mostly below about 27%
Target sequence (Q96LD8 whole entry, looked up): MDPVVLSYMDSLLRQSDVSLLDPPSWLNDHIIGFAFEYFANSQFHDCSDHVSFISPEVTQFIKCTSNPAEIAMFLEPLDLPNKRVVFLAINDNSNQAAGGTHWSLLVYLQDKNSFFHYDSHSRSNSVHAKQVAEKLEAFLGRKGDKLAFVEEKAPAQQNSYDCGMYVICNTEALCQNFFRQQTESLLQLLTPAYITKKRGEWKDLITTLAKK
SENP8 block-2 = inhibitors of human SENP8 protease | inhibition, % at 10 µM | purified SENP8, Z-RLRGG-aminoluciferin cleavage, luminescence | AID 2540 | 330,000 tested, 1.2% active; in the data active means inhibition above about 50%
SENP8 confirm = confirmation of human SENP8 protease inhibitors | shares compounds with SENP7 inh | 6,200 tested, 40% active | inhibition, % at 12.5 µM | Recombinant SENP8, Z-RLRGG-aminoluciferin luminescence, 60 min | AID 488912;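 active means mean inhibition across replicates above about 50%, limit read from the data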
SENP6 conf = human SENP6 inhibition, confirmed | recombinant SENP6, Z-RLRGG-aminoluciferin luminescence | shares compounds with SENP7 inh | 6,200 tested, 58% active | inhibition, % at 12.5 µM
SENP7 conf = confirmation of human SENP7 protease inhibitors | inhibition, % at 12.5 µM | 6,200 tested, 69% active | recombinant SENP7, Z-RLRGG-aminoluciferin luminescence, 40 min | shares compounds with SENP7 inh | AID 488917
Casp3 SENP sel = selectivity test for SENP inhibitors: human caspase-3 inhibition | purified caspase-3, Z-DEVD-aminoluciferin luminescence, 60 min | 6,200 tested, 60% active | inhibition, % at 12.5 µM | shares compounds with SENP7 inh;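 active means mean inhibition above about 50%, limit read from the data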;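 further: plate controls were enzyme with DMSO for no effect and wells without caspase-3 for full effect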
Target sequence (P42574 28-227 limits assumed): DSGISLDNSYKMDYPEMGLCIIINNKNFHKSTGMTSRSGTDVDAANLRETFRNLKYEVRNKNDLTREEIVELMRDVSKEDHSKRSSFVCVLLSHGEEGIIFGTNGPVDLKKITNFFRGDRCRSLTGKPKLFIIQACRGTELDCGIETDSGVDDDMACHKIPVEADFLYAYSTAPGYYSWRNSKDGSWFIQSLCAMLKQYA
Luc interf = counter-screen for SENP inhibitors: luminescence interference | shares compounds with SENP7 inh | Pre-incubated SENP8/Z-RLRGG-aminoluciferin, luciferase luminescence interference | inhibition, % at 12.5 µM | 6,200 tested, 39% active | AID 488919;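 active means mean inhibition above about 50% when retested at one dose, limit read from the data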;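 further: plate controls were DMSO wells with completed reaction for no effect and substrate without enzyme for full effect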
* hit, by the source's call; / = no result given. An excerpt weighted towards active compounds, which were near 2.9% of everything screened.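 How the source made its calls, unless noted: active means mean inhibition above about 50% in the one-dose retest (limit read from the data); inactive means the rest.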

SMILES | SENP7 inh | SENP6 inh | SENP1 FRET inh | HSP90 refold inh | SENP8 block-1 | SENP8 block-2 | SENP8 confirm | SENP6 conf | SENP7 conf | Casp3 SENP sel | Luc interf
CCOC(=O)N1CCN(C(=O)COC(=O)c2cc(C)ccc2C)CC1 | -7.3 | 2.2 | 1.0 | / | 9.1 | 5.6 | / | / | / | / | /
Fc1ccc2nc(Nc3nc4cc5c(cc4s3)OCCO5)sc2c1 | 35.1 | 71.0* | -48.4 | -0.8 | -430.7 | 51.8* | -6.2 | 16.6 | 19.2 | 6.9 | -1.8
COc1cc(NC(=O)c2ccccc2)cc(OC)c1 | 46.9 | 54.1* | 1.1 | -3.8 | 5.0 | 12.0 | 18.2 | 17.5 | 67.9* | 65.2* | 48.8
O=C1C(C=Nc2ccccc2)=C(O)c2ccccc21 | 99.2* | 97.9* | -1.2 | 16.8* | 31.9 | 92.1* | 87.0* | 88.4* | 100.2* | 94.2* | 61.2*
O=C(CCCN1C(=O)/C(=C/c2ccc3c(c2)OCO3)SC1=S)Nc1cccc(C(=O)O)c1 | 47.5 | 81.7* | -4.2 | 3.7 | 9.9 | 75.9* | 60.1* | 82.2* | 90.1* | 63.1* | 46.5
O=C(NCCN1CCOCC1)C1CCC(CNS(=O)(=O)c2ccc(Cl)cc2)CC1 (stereo not given) | 59.6* | 10.3 | 2.6 | 2.5 | 7.0 | -51.8 | 0.7 | -2.3 | -2.9 | -2.9 | -2.1
c1cncc(-c2nc(-c3ccc4c(c3)OCO4)cs2)c1 | 68.8* | 73.1* | -1.5 | -5.1 | -103.8 | 49.9 | 44.4 | 69.3* | 87.3* | 61.4* | 13.3
Nc1ccc2oc(-c3ccccc3Cl)nc2c1 | 76.5* | 90.6* | 1.4 | 7.1 | -239.8 | 67.9* | 89.7* | 89.6* | 98.7* | 87.3* | 79.7*
Nc1nc(NCCO)nc(NC2CCCCC2)c1[N+](=O)[O-] | -11.2 | -35.9 | 0.7 | -1.5 | 18.4 | -13.0 | / | / | / | / | /
COc1cc(C=NNc2ccccc2)ccc1OC(=O)c1ccccc1 | / | / | 4.4 | / | 3.8 | / | / | / | / | / | /
O=C(NCCc1ccccc1)C(=O)Nc1ccc([N+](=O)[O-])cc1 | 0.4 | -4.8 | 2.4 | -0.4 | 16.5 | 2.8 | / | / | / | / | /
COc1ccc(N=Nc2ccc(CO)cc2)cc1 | 65.8* | 50.6* | 2.3 | / | 29.1 | 40.0 | 61.1* | 58.4* | 83.4* | 59.6* | 47.0
Cc1ccc(C(=O)Nc2ccccc2Cl)cc1 | 57.8* | 68.7* | -1.9 | 2.1 | 1.2 | 45.0 | 50.3* | 54.9* | 85.5* | 77.7* | 54.6*
O=C(CCCN1C(=O)/C(=C\c2ccccc2)SC1=S)Nc1cccc(C(=O)O)c1 | -0.1 | 63.2* | 1.6 | -0.9 | 23.7 | 37.8 | 43.4 | 48.0 | 36.6 | 23.5 | 5.5
C/C(=N\NC(=O)c1cc(Br)ccc1O)c1ccccn1 | 55.5* | 86.8* | 0.4 | -4.9 | -88.2 | 77.8* | 40.6 | 84.8* | 84.4* | 91.4* | 28.9
CC1(CCC(=O)O)C(=O)CCC2C1CCC1(C)C2CCC1(C)O (stereo not given) | / | / | 1.8 | / | 8.1 | / | / | / | / | / | /
CCN(CC)CCCNC1=C(Cl)C(=O)c2ccccc2C1=O | 11.0 | 75.4* | -0.9 | 2.9 | 46.7* | 22.3 | 41.1 | 66.8* | 20.6 | 54.6* | 3.1
Cc1sc2nc(CN3CCCC3)nc(N3CCN(S(=O)(=O)c4cccc(F)c4)CC3)c2c1C | 2.9 | 2.1 | -92.8 | / | -306.9 | 4.2 | / | / | / | / | /
COc1ccc2nc(NC(=O)c3cnccn3)sc2c1 | 76.3* | 17.5 | -5.3 | 4.8 | 2.8 | 49.4 | 15.9 | 49.0 | 81.9* | 80.1* | 21.4
Cc1c(Cl)cccc1NC(=O)Cc1ccc([N+](=O)[O-])cc1 | -5.0 | 1.0 | 2.8 | -1.3 | 9.6 | -1.8 | / | / | / | / | /
Cc1ccc(OCc2nc(-c3cccs3)no2)c([N+](=O)[O-])c1 | 52.7* | -22.7 | 1.1 | 7.1 | 7.5 | 37.1 | 66.5* | 65.4* | 80.1* | 44.8 | 9.3
O=C(Oc1ccc[nH]c1=O)C1CC1 | / | / | 0.9 | / | 0.5 | / | / | / | / | / | /
Cc1ccc(NC(=O)Nc2ccc3c(c2)CCC3)c(C)c1 | -12.2 | 12.5 | 1.5 | -0.6 | 4.8 | -12.9 | / | / | / | / | /
O=C1CC(Sc2ncccc2C(=O)O)C(=O)N1 (stereo not given) | -2.3 | 14.8 | 0.7 | -0.6 | 10.4 | 7.5 | / | / | / | / | /
O=C(O)CCCC(=O)Nc1ccc(N=Nc2ccccc2)cc1 | 6.1 | 15.6 | 1.7 | -0.1 | 16.1 | 7.8 | / | / | / | / | /
SMILES | SENP7 inh | SENP6 inh | SENP1 FRET inh | HSP90 refold inh | SENP8 block-1 | SENP8 block-2 | SENP8 confirm | SENP6 conf | SENP7 conf | Casp3 SENP sel | Luc interf
CCOc1ncccc1-c1nc(-c2cccs2)no1 | -2.8 | -4.6 | 0.6 | 3.1 | 3.7 | -10.7 | / | / | / | / | /
CCc1ccc2oc(-c3cc(N)ccc3O)nc2c1 | 92.3* | 97.4* | 38.7 | 0.2 | -138.0 | 93.6* | 67.9* | 94.4* | 98.8* | 85.7* | 15.6
CC(C)NC1=C(Cl)C(=O)c2ccccc2C1=O | -6.7 | 55.9* | -1.9 | 10.1 | 51.7* | 33.6 | 15.3 | 45.1 | 13.9 | 26.5 | 4.9
O=[N+]([O-])c1ccc(O)c(C=Nc2cccc3ccccc23)c1 | 19.1 | 57.9* | -23.5 | 8.5 | -421.5 | 61.5* | 8.9 | 11.6 | 0.4 | 0.7 | 0.2
COc1cccc(C(=O)/C=C/Nc2ccc(NC(C)=O)cc2)c1 | 86.8* | 92.7* | -27.2 | 1.8 | -98.5 | 79.3* | 89.9* | 89.0* | 97.5* | 87.2* | 89.0*
C/C(=N/NC(=O)c1ccccc1O)c1ccc(N2C(=O)C3CCCCC3C2=O)cc1 (stereo not given) | 21.8 | 61.8* | -1.6 | 3.2 | -56.5 | -5.8 | -3.3 | -2.4 | -8.0 | -2.8 | -4.0
Cn1ncc2c(NNC(=O)C3CCCCC3)ncnc21 | -9.0 | -17.4 | 3.2 | -1.4 | 12.9 | -6.0 | / | / | / | / | /
COC(=O)C[C@H]1CC[C@@H](NS(=O)(=O)c2ccc(C)cc2)[C@@H](CO)O1 | / | / | 3.1 | / | 14.7 | / | / | / | / | / | /
Clc1ccc(-c2nc(-c3ccncc3)no2)c(Cl)c1 | 76.7* | 63.2* | 1.1 | / | 26.0 | 58.3* | 8.2 | 10.0 | 25.7 | 19.7 | 9.8
Clc1nc(-c2ccccn2)nc2scc(-c3ccccc3)c12 | 45.6 | 87.1* | -0.6 | 1.0 | -295.4 | 68.4* | 21.6 | 52.0* | 49.0 | 40.7 | 16.4

Assay outcomes from PubChem.
